Screening results: PubChem BioAssay, The Scripps Research Institute Molecular Screening Center
Most compounds without a hit are left out; they make up all but 3.1% or so of the library.
GalR3 antag: antagonists of human GalR3; O60755; HEK293 GalR3-CNG cAMP membrane potential fluorescence; galR3 body fused to GalR1 C-terminus; inhibition, % at 3 µM; 360,000 tested, 0.44% active; AID 651719;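 active = inhibition above the screen-wide average plus 3 SD, cut at about 13% in these data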;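 also: forskolin and galanin both at EC90 stimulate the cells; cAMP rise reported by CNG channel membrane potential dye signal; 0% = forskolin plus galanin with DMSO and 100% = forskolin alone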
Target sequence (O60755 1-299 limits assumed): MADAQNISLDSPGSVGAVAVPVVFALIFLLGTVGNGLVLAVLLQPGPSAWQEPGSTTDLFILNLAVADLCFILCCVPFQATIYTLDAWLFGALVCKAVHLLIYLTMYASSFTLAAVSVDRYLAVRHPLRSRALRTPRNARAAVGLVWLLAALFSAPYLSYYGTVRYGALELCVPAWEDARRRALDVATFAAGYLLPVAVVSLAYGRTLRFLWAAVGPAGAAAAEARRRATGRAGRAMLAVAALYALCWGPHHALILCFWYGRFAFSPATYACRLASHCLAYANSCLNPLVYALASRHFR
CHO parental Ca: signal in parental CHO cells, OX1R antagonist counter-screen; parental CHO-K1, ATP-induced calcium, Fluo-8 fluorescence; inhibition, % at 5.6 µM; 330,000 tested, 0.63% active; AID 463079;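 active = inhibition above that plate's mean sample inhibition plus 3 SD, cut at about 26% in these data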;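 also: 0% = ATP-challenged DMSO wells and 100% = DMSO wells without ATP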
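Test system: parental CHO cells; detection: calcium-sensitive Fluo-8 fluorescence; evaluation: percent inhibition of calcium signal; also added: ATP as calcium-mobilizing challenge; repeats: one well per compound; control set: ATP-challenged DMSO wells low, unchallenged DMSO wells high; compound: single nominal dose of 5.6 µM per compound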
OX1R antag-1: blocks the human orexin 1 receptor. O43613. OX1R-expressing cells, FRET antagonist read-out. inhibition, % at 6.6 µM. 330,000 tested, 1.8% active. AID 485270; in the data active = inhibition mostly above about 38%, no sharp cut-off; inactive = mostly below about 40%;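 also: 0% = agonist challenge alone and 100% = reference antagonist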
GPR7 antagonist: human neuropeptides B/W receptor 1 antagonism; P48145; 290,000 tested, 1.1% active; GPR7-expressing cells, fluorescence antagonist assay; inhibition, % at 4.4 µM; in the data active = inhibition above about 16%, passing the limit was not always enough;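 also: cells stimulated with the agonist NPW; 0% = agonist with vehicle and 100% = vehicle without agonist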
Target sequence (P48145 whole entry, looked up): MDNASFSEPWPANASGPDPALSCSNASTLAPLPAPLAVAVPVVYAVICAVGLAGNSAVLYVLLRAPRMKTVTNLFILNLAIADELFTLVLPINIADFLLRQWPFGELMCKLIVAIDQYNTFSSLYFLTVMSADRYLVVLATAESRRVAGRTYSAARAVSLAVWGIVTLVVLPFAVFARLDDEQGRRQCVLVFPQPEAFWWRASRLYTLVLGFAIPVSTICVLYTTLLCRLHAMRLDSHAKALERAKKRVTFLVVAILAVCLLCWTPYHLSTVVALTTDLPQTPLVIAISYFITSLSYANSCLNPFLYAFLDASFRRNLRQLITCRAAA
OX1R antag-2: blocks the human orexin 1 receptor; O43613; CHO/OX1R cells, Fluo-8 calcium fluorescence, orexin A; inhibition, % at 5 µM; 330,000 tested, 0.43% active;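 active = inhibition above its plate's threshold, mean inhibition of all tested compounds on the plate plus 3 SD, cut at about 37% in these data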;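 also: 0% = orexin A challenge wells and 100% = SB-334867-A antagonist wells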
GPR7 antag cf: human GPR7 antagonism, confirmation assay; shares compounds with GPR7 antagonist; GPR7-expressing cells, calcium fluorescence antagonist mode; inhibition, % at 4.4 µM; 2,400 tested, 52% active; AID 1952; in the data active = inhibition above about 24%;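 also: stimulated with the GPR7 agonist NPW; 0% = agonist plus vehicle and 100% = vehicle alone without agonist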
MCHR1 antagonist: MCHR1 (human) antagonism in GPR7 counter-screen. shares compounds with GPR7 antagonist. inhibition, % at 4.4 µM. MCHR1-expressing cells, fluorescence antagonist assay. 2,400 tested, 62% active. AID 2148; in the data active = inhibition above about 22%;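 also: 0% = vehicle with agonist and 100% = vehicle without agonist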
OX1R Fluo8 conf: confirmation of human orexin 1 receptor antagonists. shares compounds with OX1R antag-2. CHO/OX1R cells, orexin A calcium Fluo-8 fluorescence. inhibition, % at 5 µM. 1,100 tested, 38% active. AID 492963; in the data active = inhibition above about 29%;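 also: 0% = agonist challenge alone and 100% = reference antagonist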
CHO Ca triplic: counter-screen for OX1R antagonists: effect in parental CHO cells; shares compounds with OX1R antag-2; parental CHO-K1, ATP-induced calcium, Fluo-8 fluorescence; inhibition, % at 5.6 µM; 1,100 tested, 9.3% active;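 active = inhibition above a per-plate limit, the mean inhibition of that plate's test compounds plus 3 SD, cut at about 25% in these data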;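 also: 0% = ATP challenge with DMSO and 100% = DMSO without ATP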
Active calls of the source: *; nt = no result shown.

SMILES | GalR3 antag | CHO parental Ca | OX1R antag-1 | GPR7 antagonist | OX1R antag-2 | GPR7 antag cf | MCHR1 antagonist | others
COc1ccc(OCc2n(CC(=O)OC3CC(C)CCC3C(C)C)c3ccccc3[n+]2C)cc1 (configuration not stated) | 5 | 22 | 8 | 71* | 40* | 62* | 84* | OX1R Fluo8 conf=47*;CHO Ca triplic=1
COc1ccc(N2CCN(c3oc(COc4ccccc4Cl)nc3C#N)CC2)cc1 | -3 | -6 | 11 | 16 | -17 | nt | nt
COC(=O)[C@]12C[C@H](CC(=O)NCC34CC5CC(CC(C5)C3)C4)C(=O)N(Cc3ccccc3)C1=C[C@H](C(C)C)O[C@@H]2C1CC1 | -7 | nt | nt | nt | nt | nt | nt
Fc1ccc(-c2cc(C(F)(F)C(F)F)[nH]n2)cc1 | -5 | 10 | 9 | 42* | 27 | 64* | 63* | OX1R Fluo8 conf=37*;CHO Ca triplic=19
CCOc1ccc(NC2=C(Cl)C(=O)N(Cc3ccccc3)C2=O)cc1 | 2 | 5 | 33 | 74* | 51* | 99* | 64* | OX1R Fluo8 conf=-7;CHO Ca triplic=-8
CCCCCOc1ccc(OC(=O)c2ccncc2)cc1 | -3 | 1 | 12 | 27* | -28 | 1 | -4
Cc1ccccc1OC(C)C(=O)N1CCC(Cc2ccccc2)CC1 (configuration not stated) | -4 | -13 | 35 | 28* | -21 | 19 | 36*
Cc1cc2nc(SCCOC(=O)Nc3cccc(Cl)c3)nc(C)c2cc1C | -9 | -27 | 39 | 2 | -22 | nt | nt
Clc1cccc(-c2nnc(SC/C=C/c3ccccc3)n2Cc2ccco2)c1 | nt | 19 | 12 | 27* | 49* | 44* | 72* | OX1R Fluo8 conf=13;CHO Ca triplic=-3
O=[N+]([O-])c1ccc(N2CCN(Cc3cccc([N+](=O)[O-])c3)CC2)cc1 | -11 | 8 | 24 | 37* | 0 | 56* | 63*
Cc1cccc(N2CCN(C(=O)c3ccc(CS(=O)Cc4cccc(Cl)c4)o3)CC2)c1C (configuration not stated) | 0 | 21 | 12 | 42* | 31 | 11 | 31* | OX1R Fluo8 conf=7;CHO Ca triplic=-7
N=c1c2c(-c3ccccc3)c(-c3ccccc3)n(Cc3ccco3)c2ncn1Cc1ccccc1 | -4 | -6 | 15 | 24* | 59* | 58* | 92* | OX1R Fluo8 conf=43*;CHO Ca triplic=2
Cc1c(N(C)S(=O)(=O)c2ccc(Cl)c(C(=O)NCC(C)(C)N3CCOCC3)c2)c(=O)n(-c2ccccc2)n1C | 2 | nt | nt | nt | nt | nt | nt
C=CCN1C(=O)CSc2ccc(C(=O)NCc3cccs3)cc21 | 6 | -14 | 14 | 28* | -22 | 10 | 13
CC(=O)c1cccc(NC(=O)CCc2nnc3ccc(NCc4ccc5c(c4)OCO5)nn23)c1 | -1 | 1 | 3 | -10 | 5 | nt | nt
Cc1cccc(C)c1-n1nnnc1C(c1ccnc2ccccc12)N1CCOCC1 (configuration not stated) | -5 | nt | nt | nt | nt | nt | nt
N#Cc1ccc2sn(-c3ccccc3)c(=O)c2c1 | -6 | nt | nt | nt | nt | nt | nt
Cc1cc(C)nc(/N=C(\N)Nc2ccc(SC(F)F)cc2)n1 | -3 | 18 | 13 | 64* | 35 | 68* | 78* | OX1R Fluo8 conf=64*;CHO Ca triplic=21
COC(=O)C1=C(C)N(Cc2ccccc2)C(=NCc2ccccc2)N[C@H]1c1cccc(F)c1 | -8 | 14 | 22 | 51* | 29 | 55* | 59* | OX1R Fluo8 conf=33*;CHO Ca triplic=7
COCC(=O)Nc1ncc(S(=O)(=O)c2ccc([N+](=O)[O-])cc2)s1 | 4 | 4 | 22 | -6 | -13 | nt | nt
Clc1cccc(Cl)c1CON/C=N/c1ncnc2sccc12 | -3 | -3 | 31 | -6 | -23 | nt | nt
OCCN(CC(O)Cn1ccc2ccccc21)CC(O)Cn1ccc2ccccc21 (configuration not stated) | -3 | 19 | 11 | 10 | 39 | nt | nt | OX1R Fluo8 conf=15;CHO Ca triplic=5
CCCC(=O)Nc1cccc(-c2cn3cccnc3n2)c1 | -4 | -9 | 11 | 68* | -20 | 8 | 5
COC(=O)C(Nc1ccccc1Cl)(c1cc(C)c(O)c(C)c1)C(F)(F)F (configuration not stated) | -4 | 5 | 35 | -26 | 6 | nt | nt
CN(C)c1nc(N)nc(CSc2nc3cc(Cl)ccc3o2)n1 | -11 | -9 | 22 | -21 | 43 | nt | nt | OX1R Fluo8 conf=27;CHO Ca triplic=-3
SMILES | GalR3 antag | CHO parental Ca | OX1R antag-1 | GPR7 antagonist | OX1R antag-2 | GPR7 antag cf | MCHR1 antagonist | others
CCOC(=O)N1CCN(C(=O)C[C@H]2C[C@@]3(C(=O)OC)C(=C[C@H](C(C)(C)C)O[C@@H]3C)N(Cc3ccc4c(c3)OCO4)C2=O)CC1 | -1 | nt | nt | nt | nt | nt | nt
COc1ccccc1OCC(=O)Nc1c2c(nn1-c1ccccc1)CS(=O)(=O)C2 | -7 | -12 | 13 | 23* | -1 | 1 | 4
CCC(C)(C)NC(=O)c1cc(S(=O)(=O)N2CCc3ccccc32)cn1C | nt | -1 | 8 | 21* | -16 | 10 | 35*
CCOC(=O)Cn1c(S(=O)(=O)Cc2ccc(Cl)cc2)nc(-c2ccccc2)c1-c1ccccc1 | -6 | -27 | 8 | -9 | -45 | nt | nt
CCOC(=O)C1CCCN(C(=O)c2ccc3ccccc3c2)CC1 (configuration not stated) | -6 | nt | nt | nt | nt | nt | nt
COCCNC(=S)N(C)[C@H]1C[C@H]2c3[nH]c4c(-c5ccccc5)cccc4c3CCN2C(=O)[C@H]1[C@H](C)O | -6 | nt | nt | nt | nt | nt | nt
COC(=O)c1ccc(COc2cccc3c2CCN(Cc2ccccc2)C3=O)o1 | -6 | -17 | 39 | 29* | -17 | 31* | 57*
CCN(CC(=O)Nc1c(F)cccc1F)C(=O)c1ccc(Cl)c(S(=O)(=O)N2CCCCC2)c1 | -1 | -7 | 20 | 35* | -5 | 13 | 49*
CN(Cc1ccccc1)C(=O)CN1C(=O)c2ccccc2C1=O | -6 | -2 | 7 | -11 | -27 | nt | nt
COc1ccc(-c2cc(CCC(=O)N3CCN(c4cc(C)ccc4C)CC3)on2)cc1 | -6 | -12 | 9 | nt | -10 | nt | nt
